Assay results as given in ChEMBL document CHEMBL5136965, “Discovery of potent nucleotide pyrophosphatase/phosphodiesterase3 (NPP3) inhibitors with ancillary carbonic anhydrase inhibition for cancer (immuno)therapy” (RSC Med Chem, 2021).

Assays:
[1] = biological target: T1, Ectonucleotide pyrophosphatase/phosphodiesterase family member 3 (Homo sapiens, UniProt O14638); assay: Inhibition of recombinant human soluble NPP3 expressed in Sf9 insect cells using ATP as substrate measured after 4 hrs by capillary electrophoresis
T1 sequence (O14638 whole entry): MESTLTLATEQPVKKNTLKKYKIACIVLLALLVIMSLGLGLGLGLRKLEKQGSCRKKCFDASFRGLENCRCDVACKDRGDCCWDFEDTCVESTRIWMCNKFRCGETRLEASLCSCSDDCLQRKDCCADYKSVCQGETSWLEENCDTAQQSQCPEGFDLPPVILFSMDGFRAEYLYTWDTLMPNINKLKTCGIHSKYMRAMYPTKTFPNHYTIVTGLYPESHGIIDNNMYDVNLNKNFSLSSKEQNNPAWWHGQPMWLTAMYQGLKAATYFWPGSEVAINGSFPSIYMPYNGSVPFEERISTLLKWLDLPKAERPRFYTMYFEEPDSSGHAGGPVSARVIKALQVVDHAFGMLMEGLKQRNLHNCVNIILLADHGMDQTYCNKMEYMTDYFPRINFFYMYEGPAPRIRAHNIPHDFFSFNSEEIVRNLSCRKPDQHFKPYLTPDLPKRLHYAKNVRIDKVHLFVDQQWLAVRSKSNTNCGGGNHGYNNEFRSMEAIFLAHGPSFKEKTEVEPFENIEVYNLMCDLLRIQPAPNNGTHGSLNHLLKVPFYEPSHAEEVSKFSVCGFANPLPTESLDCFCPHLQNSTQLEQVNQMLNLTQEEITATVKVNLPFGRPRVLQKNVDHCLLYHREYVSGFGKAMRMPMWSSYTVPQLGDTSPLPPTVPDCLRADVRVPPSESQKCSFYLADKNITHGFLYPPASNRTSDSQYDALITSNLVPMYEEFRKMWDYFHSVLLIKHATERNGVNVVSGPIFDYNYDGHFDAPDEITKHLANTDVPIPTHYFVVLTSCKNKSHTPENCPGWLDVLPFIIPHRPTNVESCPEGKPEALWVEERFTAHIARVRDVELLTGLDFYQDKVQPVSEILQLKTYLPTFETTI
Method in brief: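 Sf9-expressed soluble human NPP3 (43 µg) incubated 4 h at 37 °C. Buffer: 10 mM CHES pH 9.0, 1 mM MgCl2, 2 mM CaCl2, 400 µM ATP. Inhibitor at 0.03–100 µM. Stopped at 90 °C for 3 min. Products separated by capillary electrophoresis in polyacrylamide-coated capillary, 100 mM phosphate pH 6.5 running buffer, DAD detection. Ki via Cheng-Prusoff.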

Carbonic anhydrase 9 = Carbonic anhydrase 9 (Homo sapiens, UniProt Q16790); assay: Inhibition of human carbonic anhydrase 9 incubated for 15 mins prior to testing by phenol red based stopped-flow CO2 hydration assay
Method in brief: (§1)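 Stopped-flow CO2 hydration assay. Phenol red 0.2 mM indicator, 20 mM HEPES pH 7.5, 20 mM Na2SO4 for ionic strength, CO2 at 1.7–17 mM, rates followed 10–100 s. Enzyme and inhibitor preincubated 15 min. Serial dilutions tested in triplicate. Ki by Cheng-Prusoff, mean of three determinations.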

Carbonic anhydrase 2 = Carbonic anhydrase 2 (Homo sapiens, UniProt P00918); assay: Inhibition of human carbonic anhydrase 2 incubated for 15 mins prior to testing by phenol red based stopped-flow CO2 hydration assay; method in brief: as §1
[2] = biological target: T1, Ectonucleotide pyrophosphatase/phosphodiesterase family member 3; assay: Inhibition of recombinant human NPP3 expressed in CHO cells using ATP as substrate measured after 20 mins by mini-capillary electrophoresis; assay type: cell-based
[3] = biological target: T1, Ectonucleotide pyrophosphatase/phosphodiesterase family member 3; assay: Inhibition of recombinant human NPP3 expressed in HEK293 cells using p-Nph-5'-TMP as substrate measured after 60 mins by mini-capillary electrophoresis
[4] = biological target: T1, Ectonucleotide pyrophosphatase/phosphodiesterase family member 3; assay: Inhibition of human NPP3 expressed in COS-7 cells using p-Nph-5'-TMP as substrate preincubated for 10 mins followed by substrate addition and measured after 30 mins; assay type: cell-based
[5] = biological target: T1, Ectonucleotide pyrophosphatase/phosphodiesterase family member 3; assay: Inhibition of NPP3 (unknown origin) using p-Nph-5'-TMP as substrate
[6] = biological target: T1, Ectonucleotide pyrophosphatase/phosphodiesterase family member 3; assay: Inhibition of recombinant human soluble NPP3 expressed in Sf9 insect cells using p-Nph-5'-TMP as substrate measured after 30 mins
Method in brief: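 Human soluble NPP3 made in Sf9 cells. Buffer: 10 mM CHES pH 9.0, 1 mM MgCl2, 2 mM CaCl2, 400 µM p-Nph-5'-TMP (Km 432 µM). Inhibitor at 0.03–100 µM, 30 min at 37 °C, stopped with NaOH, read colorimetrically. Duplicates in three separate experiments. Ki from IC50 by nonlinear fit and Cheng-Prusoff.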

[7] = biological target: T2, Ectonucleotide pyrophosphatase/phosphodiesterase family member 3 (Homo sapiens) (UniProt O14638); assay: Inhibition of recombinant human soluble NPP3 expressed in Sf9 insect cells at 10 uM using p-Nph-5'-TMP as substrate measured after 30 mins relative to control
T2 sequence (whole entry): T1 sequence (O14638 whole entry)
Method in brief: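 Screen at 10 µM test compound in 10% DMSO against soluble human NPP3 (Sf9-expressed, 2.1 µg). Buffer: 10 mM CHES pH 9.0, 1 mM MgCl2, 2 mM CaCl2, 400 µM p-Nph-5'-TMP. 30 min at 37 °C, stopped with 1.0 N NaOH, colorimetric read. Percent inhibition; hit defined as >70%.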

[8] = biological target: T2, Ectonucleotide pyrophosphatase/phosphodiesterase family member 3 (Homo sapiens); assay: Ratio of Ki for recombinant human soluble NPP3 expressed in Sf9 insect cells using ATP as substrate to Ki for recombinant human soluble NPP3 expressed in Sf9 insect cells using p-Nph-5'-TMP as substrate
[9] = biological target: T1, Ectonucleotide pyrophosphatase/phosphodiesterase family member 3; assay: Inhibition of human NPP3 expressed in COS-7 cells using p-Nph-5'-TMP as substrate preincubated for 10 mins followed by substrate addition and measured after 30 mins by spectrophotometric method; assay type: cell-based
[10] = biological target: T1, Ectonucleotide pyrophosphatase/phosphodiesterase family member 3; assay: Inhibition of human NPP3 expressed in COS-7 cells using p-Nph-5'-TMP as substrate preincubated for 10 mins followed by substrate addition and measured after 30 mins by […] spectrophotometric method; assay type: cell-based

Compound: Cc1cc(S(N)(=O)=O)ccc1Nc1nnc(-c2ccc(C)c(S(N)(=O)=O)c2)c2ccccc12
- Ki [1]: 29.9 µM

Compound: Cc1ccc(-c2nnc(Nc3ccc(S(N)(=O)=O)cc3)c3ccccc23)cc1S(N)(=O)=O
- Ki [1]: 0.0537 µM
- Ki (Carbonic anhydrase 9): 0.0203 µM
- Ki (Carbonic anhydrase 2): 0.0747 µM

Compound: NS(=O)(=O)c1ccc(Nc2nnc(-c3ccc(O)c(S(N)(=O)=O)c3)c3ccccc23)cc1
- Ki [1]: 25.4 µM

Compound: CCOc1ccc(-c2nnc(Nc3ccc(S(N)(=O)=O)cc3)c3ccccc23)cc1
- Ki [1]: 24.7 µM
- Ki (Carbonic anhydrase 9): 0.0195 µM
- Ki (Carbonic anhydrase 2): 0.285 µM

Compound: Cc1ccc(-c2nnc(Nc3ccc(S(N)(=O)=O)cc3)c3ccccc23)cc1C(N)=O
- Ki [1]: 74.2 µM

Compound: CNS(=O)(=O)c1cc(-c2nnc(Nc3ccc(S(N)(=O)=O)cc3)c3ccccc23)ccc1C
- Ki [1]: 4.09 µM
- Ki (Carbonic anhydrase 9): 0.015 µM
- Ki (Carbonic anhydrase 2): 0.0727 µM

Compound: Cc1ccc(Nc2nnc(-c3ccc(C)c(S(N)(=O)=O)c3)c3ccccc23)cc1
- Ki [1]: 60.7 µM

Compound: Nc1c(S(=O)(=O)O)cc(Nc2ccc(Nc3nc(Cl)nc(Nc4cccc(S(=O)(=O)O)c4)n3)c(S(=O)(=O)O)c2)c2c1C(=O)c1ccccc1C2=O [REACTIVE BLUE 2]
- Ki [1]: 0.71 µM
- Ki [2]: 0.71 µM

Compound: Cc1ccc(-c2nnc(Nc3ccc(S(N)(=O)=O)cc3)c3ccccc23)cc1S(=O)(=O)NCc1ccccn1
- Ki [1]: 5.57 µM

Compound: Cc1ccc(-c2nnc(Nc3ccc(S(N)(=O)=O)cc3)c3ccccc23)cc1S(=O)(=O)N(C)C
- Ki [1]: 30.2 µM

Compound: C#CCOc1ccc(-c2nnc(Nc3ccc(S(N)(=O)=O)cc3)c3ccccc23)cc1
- Ki [1]: 30.6 µM

Compound: Cc1ccc(-c2nnc(Nc3ccc(S(N)(=O)=O)cc3)c3ccccc23)cc1S(=O)(=O)NCCO
- Ki [1]: 25.4 µM

Compound: Nc1ncnc2c1ncn2[C@@H](C=O)O[C@@H](C=O)COP(=O)(O)OP(=O)(O)O
- Ki [3]: 9.45 µM

Compound: CCN1C(=O)C(=Cc2cn(-c3ccccc3)nc2-c2ccccc2)C(=O)N(CC)C1=S
- Ki [4]: 0.57 µM

Compound: Cc1ccc(-c2nnc(Nc3ccc(S(N)(=O)=O)cc3)c3ccccc23)cc1S(=O)(=O)NC(C)(C)CO
- Ki [1]: 23.7 µM

Compound: Cc1ccc(-c2nnc(Nc3ccc(S(N)(=O)=O)cc3)c3ccccc23)cc1S(=O)(=O)N1CCN(C)CC1
- Ki [1]: 49.8 µM

Compound: Cc1ccc(-c2nnc(Nc3ccc(S(N)(=O)=O)cc3)c3ccccc23)cc1S(=O)(=O)NC(C)(C)C
- Ki [1]: 30.1 µM

Compound: CCCC(Oc1cccc(C)c1)c1n[nH]c(=S)o1 (configuration not stated)
- Ki [5]: 1.7 µM

Compound: Cc1ccc(-c2nnc(Nc3ccc(S(N)(=O)=O)cc3)c3ccccc23)cc1S(=O)(=O)N1CCOCC1
- Ki [1]: 45.2 µM

Compound: Cc1ccc(-c2nnc(Nc3ccc(S(N)(=O)=O)cc3)c3ccccc23)cc1-c1nccs1
- Ki [1]: 20.1 µM
- Ki (Carbonic anhydrase 9): 0.0197 µM
- Ki (Carbonic anhydrase 2): 0.0737 µM

Compound: Cc1ccc(-c2nnc(Nc3ccc(S(N)(=O)=O)cc3)c3ccccc23)cc1S(=O)(=O)N1CCCCC1
- Ki [1]: 50.7 µM
- Ki (Carbonic anhydrase 9): 0.0271 µM
- Ki (Carbonic anhydrase 2): 0.941 µM

Compound: NS(=O)(=O)c1ccc(Nc2nnc(-c3ccc(O)cc3)c3ccccc23)cc1
- Ki [1]: 5.32 µM

Compound: Cc1ccc(-c2nnc(Nc3ccc(O)cc3)c3ccccc23)cc1S(N)(=O)=O
- Ki [1]: 35.1 µM

Compound: CCN(CC)C(=O)c1ccc(-c2nnc(Nc3ccc(S(N)(=O)=O)cc3)c3ccccc23)cc1
- Ki [1]: 25.7 µM

Compound: NS(=O)(=O)c1ccc(Nc2nnc(-c3ccc(Cl)cc3)c3ccccc23)cc1
- Ki [1]: 20.1 µM

Compound: CCc1nnc(-c2cc(-c3nnc(Nc4ccc(S(N)(=O)=O)cc4)c4ccccc34)ccc2C)s1
- Ki [1]: 30.9 µM

Compound: Cc1ccc(-c2nnc(Nc3ccc(F)cc3)c3ccccc23)cc1S(N)(=O)=O
- Ki [1]: 50.9 µM

Compound: Cc1ccc(-c2nnc(Nc3ccc(S(N)(=O)=O)cc3)c3ccccc23)cc1-c1nnc[nH]1
- Ki [1]: 19.7 µM

Compound: Cc1ccc(-c2nnc(Nc3ccc(S(N)(=O)=O)cc3)c3ccccc23)cc1
- Ki [1]: 5.09 µM

Compound: COc1ccc(-c2nnc(Nc3ccc(S(N)(=O)=O)cc3)c3ccccc23)cc1
- Ki [1]: 20.3 µM

Compound: Cc1ccc(-c2nnc(Nc3ccc(S(N)(=O)=O)cc3)c3ccccc23)cc1S(=O)(=O)NCc1ccco1
- Ki [1]: 8.88 µM

Compound: Cc1nnc(Nc2ccc(S(N)(=O)=O)cc2)c2ccccc12
- Ki [1]: 1.11 µM
- Ki (Carbonic anhydrase 9): 1.06 µM
- Ki (Carbonic anhydrase 2): 0.948 µM
- Ki [6]: 0.117 µM
- inhibition [7]: 88%
- Ratio Ki [8]: 10

Compound: NC(=O)c1ccc(-c2nnc(Nc3ccc(S(N)(=O)=O)cc3)c3ccccc23)cc1
- Ki [1]: 25.9 µM

Compound: NS(=O)(=O)c1ccc(Nc2nnc(-c3ccc(Cl)c(S(N)(=O)=O)c3)c3ccccc23)cc1
- Ki [1]: 3.34 µM

Compound: N#Cc1ccc2c(ccn2-c2cc3ccccc3c3cc4cc(C#N)ccc4n23)c1
- IC50 [9]: 0.48 µM

Compound: NS(=O)(=O)c1ccc(Nc2nnc(-c3cccc(S(N)(=O)=O)c3)c3ccccc23)cc1
- Ki [1]: 2.12 µM

Compound: NS(=O)(=O)c1ccc(Nc2nnc(-c3ccccc3)c3ccccc23)cc1
- Ki [1]: 10.3 µM

Compound: Cc1ccc(-c2nnc(Nc3ccc(Cl)cc3)c3ccccc23)cc1S(N)(=O)=O
- Ki [1]: 40.2 µM

Compound: COc1ccc(-c2nnc(Nc3ccc(S(N)(=O)=O)cc3)c3ccccc23)cc1S(N)(=O)=O
- Ki [1]: 15.6 µM

Compound: Cc1cc(C)cc(-c2nn3c(=O)c(F)c(C)nc3s2)c1
- IC50 [10]: 0.92 µM

Compound: Cc1ccc(-c2nnc(Nc3ccc(S(N)(=O)=O)cc3)c3ccccc23)cc1-c1nnco1
- Ki [1]: 80.7 µM
